The list is not random: actives were taken first. Their share in the collection is about 9.6%.
bCat KO growth – primary screen for growth suppressors in beta-catenin knockout HCT116 cells (colon tumor, human); HCT116 beta-catenin knockout viability, CellTiter-Glo, 60 h; stronger effect = lower value; hit rate 1.5% among 140,000; viability, % at 10 µM;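 active = viability at or under a set limit, the compound median less 4 SD, cut at about 6% in these data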;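 note: 0% = Hyamine 1622 control at 20 µM and 100% = untreated cell control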
HCT116 PTEN-null – growth suppression of PTEN-null HCT116, primary screen, cell-based, CellTiter-Glo; HCT116 PTEN-null viability, 60 h; stronger effect = lower value; hit rate 1.2% among 140,000; AID 827, 2007; viability, % at 10 µM;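 active = viability at or below a set limit, 4 SD under the median of all tested compounds, cut at about 3.7% in these data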;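 note: PTEN knockout HCT116 line with beta catenin targeted HCT116 as companion control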
Lmaj promast – Leishmania major promastigote growth inhibition, primary screen. Leishmania major promastigotes, resazurin fluorescence viability. inhibition, % at 10 µM. hit rate 9% among 200,000; in the data active = inhibition above about 50%;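 note: promastigotes grown with compound for 44 hours at 28 °C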
PMI act hi M6P – human PMI activators, high substrate, primary screen, biochemical, fluorescence intensity, near-saturating mannose 6-phosphate | Mannose-6-phosphate isomerase (Homo sapiens), P34949 | coupled PMI enzyme assay, resazurin fluorescence, 20 min; stronger effect = higher value; 1 = untreated enzyme, 0 = substrate-free blank | activation factor at 20 µM | hit rate 0.34% among 190,000;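 active = activation factor of 2 or more at 20 µM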
Target sequence (P34949 whole entry, looked up): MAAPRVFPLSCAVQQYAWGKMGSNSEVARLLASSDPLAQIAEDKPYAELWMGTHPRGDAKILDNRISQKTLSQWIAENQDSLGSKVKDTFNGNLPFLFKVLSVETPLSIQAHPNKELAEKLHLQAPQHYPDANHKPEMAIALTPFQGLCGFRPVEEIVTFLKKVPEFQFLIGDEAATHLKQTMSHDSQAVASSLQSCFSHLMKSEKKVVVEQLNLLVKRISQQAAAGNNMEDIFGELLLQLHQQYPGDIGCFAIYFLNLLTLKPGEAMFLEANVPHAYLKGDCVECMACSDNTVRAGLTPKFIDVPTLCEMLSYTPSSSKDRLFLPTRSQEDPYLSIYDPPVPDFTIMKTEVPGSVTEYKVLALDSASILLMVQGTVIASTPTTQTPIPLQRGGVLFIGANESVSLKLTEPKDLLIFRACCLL
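assay system = human phosphomannose isomerase with PGI, G6PDH, diaphorase coupling enzymes | quantity = 15 ng/mL PMI | incubation = enzyme reaction with compound 20 min at room temperature | medium = HEPES pH 7.4 buffer with MgCl2 and Tween-20 | compound dosing = one concentration, 20 µM, in 1% DMSO | measured by = Diaphorase-driven resazurin-to-resorufin fluorescence, excitation 544, emission 590 nm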
PMI activator – activators of human PMI, primary screen, biochemical, fluorescence intensity, near-Km mannose 6-phosphate; purified human PMI, coupled resazurin fluorescence, 20 min; stronger effect = higher value; 1 = vehicle control, 0 substrate-free wells; activation factor at 20 µM; hit rate 0.005% among 190,000; AID 1214, 2008;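 active = activation factor of 2 or more at 20 µM, relative to plate controls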
The depositor's hits bear a star.

What do the screens show for `O=S(=O)(/C=C/c1ccccc1)N1CCN(c2nc(-c3cccnc3)nc3ccccc23)CC1`?
Lmaj promast: 52*; PMI act hi M6P: 1; PMI activator: 0.9

How did O=C(Nc1ccccc1C(F)(F)F)C1CC(=O)N(c2ccccc2F)C1 (stereo unspecified) do in these assays?
bCat KO growth: 103; HCT116 PTEN-null: 109; Lmaj promast: -6; PMI act hi M6P: 0.9; PMI activator: 0.9

What do the screens show for `CN(C)CCOC(C1CCCCC1)C1CCCCC1`?
bCat KO growth: 27; HCT116 PTEN-null: 24; Lmaj promast: 50*; PMI act hi M6P: 0.9; PMI activator: 0.8

How did CCOc1ccc(/C=C/C2=Cc3c(sc(NC(=O)CSc4n[nH]c(N)n4)c3C#N)C(C)(C)C2)cc1 do in these assays?
bCat KO growth: 28; HCT116 PTEN-null: 20; Lmaj promast: 100*; PMI act hi M6P: 1.9; PMI activator: 1.3

What do the screens show for `Cn1nc(C(=O)Nc2c(-c3ccccc3)nc3sccn23)c2ccccc2c1=O`?
bCat KO growth: 97; HCT116 PTEN-null: 100; Lmaj promast: 0; PMI act hi M6P: 1; PMI activator: 0.8

How did c1ccc(-c2nnc(OCC3CCCO3)c3ccccc23)cc1 (stereo unspecified) do in these assays?
Lmaj promast: 14; PMI act hi M6P: 1; PMI activator: 1

Results for O=C(c1cccc(Br)c1)N1CCN(c2cnn(-c3ccccc3)c(=O)c2Cl)CC1 ?
Lmaj promast: 84*; PMI act hi M6P: 1.1; PMI activator: 1

How did COc1cccc(CNC(=S)NC2CC2)c1 do in these assays?
Lmaj promast: -5; PMI act hi M6P: 1; PMI activator: 1

How did COCCC1CCCCN1Cc1cn(-c2ccccc2)nc1-c1ccc2c(c1)OCO2 (stereo unspecified) do in these assays?
Lmaj promast: 28; PMI act hi M6P: 1.1; PMI activator: 1.1

What do the screens show for `C/C(=N\NC(=O)OC(C)(C)C)c1cccc([N+](=O)[O-])c1`?
bCat KO growth: 90; HCT116 PTEN-null: 100; Lmaj promast: -9; PMI act hi M6P: 0.9; PMI activator: 0.9

Results for Cc1cccc(Cn2c(C(C)(C)C)cc3cccnc32)c1 ?
bCat KO growth: 63; HCT116 PTEN-null: 56; Lmaj promast: 18; PMI act hi M6P: 0.9; PMI activator: 0.9

Results for CC(C)(C)C1CCC(OCC(O)CN2CCN(c3ccccn3)CC2)CC1 (stereo unspecified) ?
Lmaj promast: 94*; PMI act hi M6P: 1.1; PMI activator: 1.2

Results for COc1cccc(/C=N/NC(=O)c2c(C)nc3ccc(Br)cn23)c1O ?
Lmaj promast: 100*; PMI act hi M6P: 1.3; PMI activator: 1.1

Results for COc1ccc(CNc2nc3ccccc3n2CCN2CCCCC2)cc1 ?
Lmaj promast: 38; PMI act hi M6P: 1; PMI activator: 1

Results for CCOc1ccc(-n2c(SCc3ccc(C(=O)OC)o3)nc3c(c2=O)SCC3)cc1 ?
bCat KO growth: 68; HCT116 PTEN-null: 80; Lmaj promast: 83*; PMI act hi M6P: 0.9; PMI activator: 0.8

What do the screens show for `COc1ccc(Nc2nc(-c3cccs3)nc3ccccc23)cc1`?
bCat KO growth: 62; HCT116 PTEN-null: 60; Lmaj promast: 40; PMI act hi M6P: 0.9; PMI activator: 0.9

How did CN(C)c1ccc(/C=C/c2cc[n+](C)cc2)cc1 do in these assays?
bCat KO growth: 8; HCT116 PTEN-null: 14; Lmaj promast: 99*; PMI act hi M6P: 1.1; PMI activator: 1

Results for COc1cccc(N2CCN(CC(=O)c3c[nH]c4ccc(OC)cc34)CC2C)c1 (stereo unspecified) ?
bCat KO growth: 58; HCT116 PTEN-null: 59; Lmaj promast: 73*; PMI act hi M6P: 0.9; PMI activator: 0.8

Compound activity from PubChem.
